ChEMBL document CHEMBL1926519, “B-Ring-modified and/or 5-demethylated nobiletin congeners: inhibitory activity against pro-MMP-9 production” (Bioorg Med Chem, 2011)
Calls of active or inactive are those of the source. The rule behind the calls is not given here.

How the values were obtained:
[1] = Ratio of IC50 for PMA-stimulated pro MMP9 production in human SRA 01/04 cells to IC50 for TNFalpha-stimulated pro MMP9 production in human SRA 01/04 cells; type: functional
[2] = Inhibition of PMA-stimulated pro MMP9 production in human SRA 01/04 cells after 24 hrs by SDS-PAGE based gelatin zymography assay; type: functional, cell-based
Summary of the method: (§1)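 Confluent SRA01/04 cells (DMEM, 20% heat-inactivated FBS, 37 °C, 5% CO2) treated 24 h with test sample at 0.25, 1, 4, 16, 64 µM plus PMA 10 nM or TNF-a 10 ng/mL. Media run on 10% SDS–PAGE with 0.6 mg/mL gelatin, incubated at 37 °C in Tris–HCl pH 7.5/CaCl2/ZnCl2, Coomassie-stained. Pro-MMP-9 bands quantified densitometrically, giving IC50, triplicate means.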

[3] = Inhibition of TNFalpha-stimulated pro MMP9 production in human SRA 01/04 cells after 24 hrs by SDS-PAGE based gelatin zymography assay; type: functional, cell-based; summary of the method: as §1
[4] = Cytotoxicity against human SRA 01/04 cells at 64 uM after 24 hrs by LDH release assay; type: cell-based
Summary of the method: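 SRA01/04 lens epithelial cells seeded at 5,000/well, after 15–18 h washed with serum-free medium and exposed 24 h to test sample, final 64 lmol/L from DMSO stock. LDH in supernatant read at 570 nm. Percent specific release = (S−N)/(P−N)×100, P being 0.2% Tween-20 lysis and N cell- and serum-free medium. Triplicate means.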

[5] = species: Homo sapiens; experiment: Inhibition of PMA-stimulated pro MMP9 production in human SRA 01/04 cells at 64 uM after 24 hrs by SDS-PAGE based gelatin zymography assay; type: functional, cell-based

Structure (SMILES)	IC50 [2]	IC50 [3]	Ratio IC50 [1]	Activity [4]	inhibition [5]
COc1cc(-c2cc(=O)c3c(O)c(OC)c(OC)c(OC)c3o2)ccc1O	0.7 µM	10.6 µM	15	Non-toxic	
COc1ccc(-c2cc(=O)c3c(O)c(OC)c(OC)c(OC)c3o2)cc1O	1.5 µM	29.6 µM		Non-toxic	inactive
COc1c(OC)c(OC)c2c(=O)cc(-c3ccc(OCc4ccccc4)cc3)oc2c1OC				Toxic	
COc1ccccc1-c1cc(=O)c2c(OC)c(OC)c(OC)c(OC)c2o1	13.7 µM	24 µM		Non-toxic	
COc1c(OC)c(OC)c2c(=O)cc(-c3ccc(O)cc3)oc2c1OC	2.6 µM	14.3 µM		Non-toxic	
COc1c(OC)c(OC)c2c(=O)cc(-c3ccccc3O)oc2c1OC	0.4 µM	68 µM	170	Non-toxic	
COc1c(OC)c(OC)c2c(=O)cc(-c3cccc(OCc4ccccc4)c3)oc2c1OC				Toxic	
COc1ccc(-c2cc(=O)c3c(O)c(OC)c(OC)c(OC)c3o2)cc1OC [5-DEMETHYLNOBILETIN]	3 µM	42.4 µM	14	Non-toxic	inactive
COc1c(OC)c(O)c2c(=O)cc(-c3ccc(O)cc3)oc2c1OC [XANTHOMICROL]	3.5 µM	22.3 µM	6	Non-toxic	

Continued, in another order:

IC50 [2]	IC50 [3]	Structure (SMILES)	Ratio IC50 [1]	Activity [4]	inhibition [5]
8.1 µM	24 µM	COc1c(OC)c(OC)c2c(=O)cc(-c3cc(O)cc(O)c3)oc2c1OC		Non-toxic	
5.5 µM	15.5 µM	COc1cccc(-c2cc(=O)c3c(OC)c(OC)c(OC)c(OC)c3o2)c1		Non-toxic	
6.8 µM	33.2 µM	COc1ccc(-c2cc(=O)c3c(OC)c(OC)c(OC)c(OC)c3o2)cc1 [TANGERETIN]		Non-toxic	
2.5 µM	23.5 µM	COc1c(OC)c(OC)c2c(=O)cc(-c3cccc(O)c3)oc2c1OC		Non-toxic	inactive
12 µM	25.8 µM	COc1cc(OC)cc(-c2cc(=O)c3c(OC)c(OC)c(OC)c(OC)c3o2)c1		Non-toxic	
